ChEMBL document CHEMBL4382201 (J Med Chem, 2018)
Values after ≈ are worked out from the molar mass of the structure shown. Active and inactive are the calls of the source. The calls are words filed in the database; no cut-off is given here.

Assays:
[1] = system: CCRF-CEM; test: Growth inhibition of human CCRF-CEM cells after 48 hrs by SRB assay; assay type: functional
Summary of the method: (§1)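 NCI-60 five-dose screen at 100 µM, 10 µM, 1 µM, 100 nM and 10 nM. Incubation 48 h at 37 °C, 5% CO2, 100% humidity. Growth was expressed relative to the no-drug control and to the time-zero cell number, and GI50 was derived from these values.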

[2] = Chemical stability of the compound in 100 mM pH 6 PBS buffer assessed as compound remaining at 10 mM at room temperature after 2 days; assay type: physicochemical; settings: read-out: Stability
Summary of the method: (§2)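 Compound at 10 mM in 100 mM PBS (pH 6.0 or 7.4, prepared in D2O), diluted 9:1 with DMSO-d6. Kept at room temperature for 3-10 days. The fraction of intact compound was followed by NMR.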

[3] = Chemical stability of the compound in 100 mM pH 6 PBS buffer assessed as compound remaining at 10 mM at room temperature after 4 days; assay type: physicochemical; settings: read-out: Stability; summary of the method: as §2
[4] = Chemical stability of the compound in 90% DMSO/PBS buffer assessed as compound remaining at pH 6 in presence of GSH; assay type: physicochemical
Summary of the method: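 Compound and GSH at a 1:2 ratio in DMSO-d6/PBS 9:1, pH 6.0, at room temperature. Compound-only and GSH-only samples served as controls. Intact compound was monitored by NMR.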

[5] = Solubility of the compound in 50% DMSO/PBS buffer at 10 mM pH 6 after 3 to 10 days by NMR analysis; assay type: physicochemical; settings: pH 6, 10000 µM
[6] = Chemical stability of the compound in 50% DMSO/PBS buffer assessed as compound remaining at pH 6 in presence of GSH after 48 hrs; assay type: physicochemical; settings: 50% DMSO/PBS buffer with GSH, read-out: Stability
Summary of the method: (§3)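 Compound with GSH in DMSO-d6/PBS buffer 1:1, pH 6. Intact compound was followed by NMR over 24-48 h.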

[7] = Chemical stability of the compound in 50% DMSO/PBS buffer assessed as compound remaining at pH 6 in presence of GSH after 24 hrs; assay type: physicochemical; settings: 50% DMSO/PBS buffer with GSH, read-out: Stability; summary of the method: as §3
[8] = system: dsDNA; test: Induction of DNA-interstanded-cross-link formation in [32P]-labeled 49-mer duplex DNA (unknown origin) at 1 mM in absence of H2O2 after 16 hrs by PAGE relative to control; assay type: functional
Summary of the method: (§4)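 A 32P-labelled 49-mer, annealed with 1.5 equiv complement (65 °C for 3 min in 10 mM potassium phosphate pH 7, 100 mM NaCl, then slow cooling), was used at 1.0 µM before final dilution. Duplex was mixed with compound (final 1 mM), NaCl and potassium phosphate pH 8, with or without H2O2. Incubation 16 h at room temperature, formamide quench, then 20% denaturing PAGE.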

[9] = system: dsDNA; test: Induction of DNA-interstanded-cross-link formation in [32P]-labeled 49-mer duplex DNA (unknown origin) at 1 mM in presence of H2O2 after 16 hrs by PAGE relative to control; assay type: functional; summary of the method: as §4
[10] = system: K562; test: Growth inhibition of human K562 cells after 48 hrs by SRB assay; assay type: functional; settings: K562, 48 h; summary of the method: as §1
[11] = system: MOLT-4; test: Growth inhibition of human MOLT4 cells after 48 hrs by SRB assay; assay type: functional; settings: MOLT-4, 48 h; summary of the method: as §1
[12] = system: RPMI-8226; test: Growth inhibition of human RPMI8226 cells after 48 hrs by SRB assay; assay type: functional; settings: RPMI-8226, 48 h; summary of the method: as §1
[13] = system: SR; test: Growth inhibition of human SR cells after 48 hrs by SRB assay; assay type: functional; summary of the method: as §1
[14] = system: HOP-92; test: Growth inhibition of human HOP92 cells after 48 hrs by SRB assay; assay type: functional; settings: HOP-92, 48 h; summary of the method: as §1
[15] = system: HT-29; test: Growth inhibition of human HT-29 cells after 48 hrs by SRB assay; assay type: functional; settings: HT-29, 48 h; summary of the method: as §1
[16] = system: SNB-75; test: Growth inhibition of human SNB75 cells after 48 hrs by SRB assay; assay type: functional; settings: SNB-75, 48 h; summary of the method: as §1
[17] = system: Malme-3M; test: Growth inhibition of human MALME-3M cells after 48 hrs by SRB assay; assay type: functional; summary of the method: as §1
[18] = system: IGROV-1; test: Growth inhibition of human IGROV1 cells after 48 hrs by SRB assay; assay type: functional; settings: IGROV-1, 48 h; summary of the method: as §1
[19] = system: SK-OV-3; test: Growth inhibition of human SKOV3 cells after 48 hrs by SRB assay; assay type: functional; settings: SK-OV-3, 48 h; summary of the method: as §1
[20] = system: MDA-MB-468; test: Growth inhibition of human MDA-MB-468 cells after 48 hrs by SRB assay; assay type: functional; settings: MDA-MB-468, 48 h; summary of the method: as §1
[21] = system: MCF7; test: Growth inhibition of human MCF7 cells after 48 hrs by SRB assay; assay type: functional; settings: MCF7, 48 h; summary of the method: as §1
[22] = Solubility of the compound in PBS buffer at 10 mM at pH 7.4 by UV-based analysis; assay type: physicochemical
Summary of the method: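 Compound (10 mM DMSO stock) was diluted into pH 7.4 buffer (ethanolamine/KH2PO4/potassium acetate/KCl) to a final 5% DMSO. After sonication and 18 h agitation the mixture was filtered and scanned by UV at 230-800 nm. Solubility was calculated from calibration plots made in 20% acetonitrile buffer, in quadruplicate, with solubility standards on each plate.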

[23] = Cytotoxicity against human CLL cells assessed as reduction in cell viability after 24 hrs; assay type: functional, cell-based
Summary of the method: (§5)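 Patient CLL lymphocytes isolated on Ficoll-Hypaque and held in RPMI 1640 with 10% autologous plasma at 1×10^7 cells/mL, fresh cells only. Cells were exposed to a concentration series for 24 h alongside time-matched untreated controls. Apoptosis was measured by annexin V-FITC/PI flow cytometry, at least 10,000 events per sample; each patient was analysed separately.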

[24] = system: Lymphocyte; test: Induction of apoptosis in human CLL-derived lymphocytes up to 30000 nM after 24 hrs by Annexin V-FITC/propidium iodide-staining based flow cytometry; assay type: functional, cell-based; summary of the method: as §5
[25] = system: Lymphocyte; test: Induction of apoptosis in human lymphocytes at 10 uM after 24 hrs by Annexin V-FITC/propidium iodide-staining based flow cytometry; assay type: cell-based
Summary of the method: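 Normal PBMCs from 3 donors were isolated on Ficoll and treated at 10 µM. Apoptosis was measured by annexin V-FITC/PI flow cytometry against time-matched untreated controls.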

[26] = system: DNA; test: Induction of DNA cross-linking activity in human CLL-derived lymphocytes assessed as increase in gammaH2AX formation at 10 uM after 24 hrs by flow cytometry; assay type: functional, cell-based
Summary of the method: (§6)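 Primary CLL lymphocytes from 3 patients were treated for 24 h at 10 µM or 1 µM, depending on compound. H2AX phosphorylation (% γH2AX) was measured by flow cytometry.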

[27] = Toxicity in CD1 mouse at 1.5 mg/kg/day, ip for 5 days per week measured after 3 months; assay type: organism-based; settings: in vivo, 120 h
Summary of the method: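 Mice were dosed i.p. at 1.5 mg/kg per day, 5 days per week, over three months and observed for toxicity.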

[28] = system: MDA-MB-468; test: Antitumor activity against human MDA-MB-468 cells xenografted in nude CD1 mouse assessed as tumor size of initial size at 1.5 mg/kg/day, ip measured after 7 weeks (reference value: 278 to 657%); assay type: functional
Summary of the method: (§7)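 Female athymic nude mice (35 days, 20-22 g) received 2 million MDA-MB-468 cells s.c. in the flank, suspended in 1:1 matrigel/DMEM. Mice with palpable tumours were given 1.5 mg/kg i.p. or vehicle, 11 mice per group. Tumour size was measured by caliper every 7 days and body weight was recorded regularly.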

[29] = Toxicity in CD1 mouse xenografted with human MDA-MB-468 cells assessed as body weight change at 1.5 mg/kg/day, ip measured after 7 weeks; assay type: organism-based; settings: in vivo, 1176 h; summary of the method: as §7
[30] = Chemical stability of the compound in 100 mM pH 7.4 PBS buffer assessed as compound remaining at 10 mM at room temperature after 2 days; assay type: physicochemical; settings: read-out: Stability; summary of the method: as §2
[31] = Chemical stability of the compound in 100 mM pH 7 PBS buffer assessed as compound remaining at 10 mM at room temperature after 4 days; assay type: physicochemical; settings: read-out: Stability; summary of the method: as §2
[32] = Drug metabolism in DMSO-d6/PBS buffer assessed as (S)-3-((2-amino-3-methoxy-3-oxopropylthio)methyl)-4-((2-chloroethyl)(2-hydroxyethyl)amino)phenylboronic acid formation after 10 days in presence of GSH by IT-TOF mass analysis
[33] = Drug metabolism in DMSO-d6/PBS buffer assessed as 1-(2-chloroethyl)-5-(methoxycarbonyl)-1,2,3,4,5,7-hexahydrobenzo[g][1,3,6]thiadiazonin-9-ylboronic acid formation after 10 days in presence of GSH by IT-TOF mass analysis
[34] = Drug metabolism in DMSO-d6/PBS buffer assessed as 1-(2-hydroxyethyl)-5-(methoxycarbonyl)-1,2,3,4,5,7-hexahydrobenzo[g][1,3,6]thiadiazonin-9-ylboronic acid formation after 10 days in presence of GSH by IT-TOF mass analysis
[35] = system: MDA-MB-468; test: Growth inhibition of human MDA-MB-468 cells after 48 hrs by […]; assay type: functional, cell-based; settings: MDA-MB-468, 48 h
[36] = Drug level in DMSO-d6/PBS buffer treated with (3-(((2-Amino-3-methoxy-3-oxopropyl)thio)methyl)-4-(bis(2-chloroethyl)amino)phenyl)boronic Acid assessed as compound formation after 10 days in presence of GSH by IT-TOF mass analysis; assay type: physicochemical; settings: 240 h
[37] = system: DNA; test: Induction of DNA cross-linking activity in human CLL-derived lymphocytes assessed as increase in gammaH2AX formation at 1 uM after 24 hrs by flow cytometry; assay type: functional, cell-based; summary of the method: as §6

| SMILES | GI50 [1] | Activity [8] | Activity [9] | GI50 [10] | GI50 [11] | GI50 [12] | GI50 [13] | GI50 [14] | GI50 [15] | GI50 [16] | GI50 [17] | GI50 [18] | GI50 [19] | GI50 [20] | GI50 [21] | solubility [22] | Activity [25] | IC50 [35] | also measured |
| --- | --- | --- | --- | --- | --- | --- | --- | --- | --- | --- | --- | --- | --- | --- | --- | --- | --- | --- | --- |
| COC(=O)[C@H](N)CSCc1cc(B(O)O)ccc1N(CCCl)CCCl | 0.54 µM | 1.5 to 15% | < 65% | 3.25 µM | 0.6 µM | 2.62 µM | 0.28 µM | 0.56 µM | 4.03 µM | 0.85 µM | 2.39 µM | 3.32 µM | 1.46 µM | 1.49 µM | 0.72 µM | 231 µM (≈ 94.5 µg/mL) | Non-Toxic | 3.4 µM | remaining at 48 h, 10000 µM [2]: 92%; remaining at 96 h, 10000 µM [3]: 85%; Stability [4]: Stable; solubility [5]: Insoluble; remaining at 48 h [6]: 70%; remaining at 24 h [7]: 90%; IC50 [23]: 0.003 to 0.778 µM; Activity [24]: Active; Activity [26]: Active; Activity [27]: Non-Toxic; Activity [28]: 58 - 178%; Activity [29]: Non-Toxic; remaining at 48 h, 10000 µM [30]: 92%; remaining at 96 h, 10000 µM [31]: 85%; Drug metabolism [32]: Metabolite detected; Drug metabolism [33]: Metabolite detected; Drug metabolism [34]: Metabolite detected |
| N[C@H](CSCc1cc(B(O)O)ccc1N(CCO)CCCl)C(=O)O |  |  |  |  |  |  |  |  |  |  |  |  |  |  |  |  |  |  | Drug uptake [36]: Active |
| COc1cc(N(CCCl)CCCl)ccc1B1OC(C)(C)C(C)(C)O1 |  | 8% | < 65% |  |  |  |  |  |  |  |  |  |  |  |  | 50 µM (≈ 18.7 µg/mL) | Non-Toxic | 34.4 µM | Activity [37]: Active |
| Cc1cc(N(CCCl)CCCl)ccc1B1OC(C)(C)C(C)(C)O1 | 2.9 µM | 1.5 to 15% | < 65% | 5.48 µM | 2.6 µM | 12 µM | 0.49 µM | 13.3 µM | 14.7 µM | 10.1 µM | 13.6 µM | 16.1 µM | 4.62 µM | 7.88 µM | 3.86 µM | 24 µM (≈ 8.59 µg/mL) |  | 48.3 µM |  |
